Drawing on ChEMBL document CHEMBL1158703, “Psychopharmacological profile of the alkaloid psychollatine as a 5HT2A/C serotonin modulator” (2005), this text covers Activity for 5 compounds.

Experiment [1] concerns Mus musculus. Kind of experiment: Anxiolytic activity against CF1 mouse assessed as suppression of oxotremorine-treated tremors at 3 mg/kg. In kind it is functional, organism-based. The arrangement: dose 3 mg/kg. The essentials: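 Mice received treatment i.p. 30 min before oxotremorine 0.5 mg/kg in saline. Each mouse was then placed alone in a transparent cage immediately after injection and tremor was scored. Data given as median (interquartile range); Kruskal–Wallis then Mann–Whitney U against saline + oxotremorine.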

Experiment [2] has as its system Mus musculus. Briefly: Anxiolytic activity against CF1 mouse assessed as increase in number of rearings at 0.75 mg/kg after 30 mins by hole-board assay. In kind it is functional, organism-based. On the set-up: dose 0.75 mg/kg. In short, it runs like this:
(§1)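 Hole-board with photocell-counted head-dips; the board was marked into 16 squares of 10×10 cm. Male CF1 mice were acclimatised ≥1 h in dim light. Diazepam in 10% propylene glycol was given i.p. 30 min before testing. Picrotoxin 1 mg/kg i.p. was given 30 min before treatment. Head-dips, squares crossed and rearings were recorded over 5 min. N = 8–15, ANOVA then SNK.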

The subject of experiment [3] is Mus musculus. Briefly: Anxiolytic activity against CF1 mouse assessed as increase in time spent in light compartment at 0.85 mg/kg in presence of picrotoxin for 5 mins. In kind it is functional, organism-based. The arrangement: dose 0.85 mg/kg. In short, it runs like this: (§2)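 Light/dark box with a small black compartment and a large white one lit at 400 lx. Male CF1 mice were acclimatised for ≥1 h under dim red light. Diazepam in 10% propylene glycol was given i.p. 30 min before testing. Picrotoxin 1 mg/kg i.p. in saline was given 30 min before treatment. Read-outs: latency to first entry and time spent in the light area. N = 8–22, ANOVA then SNK.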

For experiment [4], the system named is Mus musculus. Kind of experiment: Anxiolytic activity against CF1 mouse assessed as increase in number of head dips at 0.75 mg/kg after 30 mins in presence of picrotoxin by hole-board assay. In kind it is functional, organism-based. The arrangement: dose 0.75 mg/kg. In short, it runs like this:
as §1

Experiment [5] concerns Mus musculus. Briefly: Effect on locomotory activity in CF1 mouse assessed as change in spontaneous activity at 0.75 and 0.85 mg/kg. In kind it is functional, organism-based. The arrangement: dose 0.85 mg/kg. In short, it runs like this: (§3)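 Mice were habituated singly for 10 min in photocell activity cages and then dosed i.p. Diazepam was given in 10% propylene glycol. After 30 min, crossings were recorded for 15 min. n = 10–16, ANOVA then SNK.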

For experiment [6], the system named is Mus musculus. Kind of experiment: Anxiolytic activity against CF1 mouse assessed as increase in number of crossings at 0.75 mg/kg after 30 mins by hole-board assay. The class given is functional, organism-based. On the set-up: dose 0.75 mg/kg. The essentials: as §1
Experiment [7] has as its system Mus musculus. Briefly: Anxiolytic activity against CF1 mouse assessed as increase in number of rearings at 0.75 mg/kg after 30 mins in presence of picrotoxin by hole-board assay. The class given is functional, organism-based. The arrangement: dose 0.75 mg/kg. The essentials:
as §1

Experiment [8] concerns Mus musculus. Briefly: Effect on locomotory activity in CF1 mouse assessed as change in spontaneous activity at 3 to 30 mg/kg. In kind it is functional, organism-based. In short, it runs like this:
as §3

The subject of experiment [9] is Mus musculus. Kind of experiment: Anxiolytic activity against CF1 mouse assessed as increase in number of crossings at 0.75 mg/kg after 30 mins in presence of picrotoxin by hole-board assay. The class given is functional, organism-based. On the set-up: dose 0.75 mg/kg. The essentials: as §1
The test system of experiment [10] is Mus musculus. Briefly: Anxiolytic activity against CF1 mouse assessed as increase in time spent in light compartment at 0.85 mg/kg for 5 mins. In kind it is functional, organism-based. The arrangement: dose 0.85 mg/kg. The essentials:
as §2

Experiment [11] concerns Mus musculus. Briefly: Anticonvulsant activity against CF1 mouse assessed as protection against PTZ-induced convulsions at 20 mg/kg, ip for 60 mins. In kind it is functional. To be noted: route intraperitoneal. In short, it runs like this: (§4)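 Male adult CF1 mice (2 months at purchase, housed ≥2 weeks at 22 °C, 12 h light/dark). Drug given i.p. (0.1 mL/10 g); 30 min later PTZ 88 mg/kg s.c. Each mouse then observed singly for 60 min for clonic convulsions lasting >3 s. n = 10 per group. Fisher's exact test against vehicle (saline or 10% propylene glycol).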

Experiment [12] relates to Mus musculus. Kind of experiment: Anticonvulsant activity against CF1 mouse assessed as protection against PTZ-induced convulsions at 0.8 mg/kg, ip for 60 mins. To be noted: route intraperitoneal. In kind it is functional. In short, it runs like this:
as §4

In experiment [13] the test system is Mus musculus. Kind of experiment: Anxiolytic activity against CF1 mouse assessed as increase in latency to enter in the dark compartment 0.85 mg/kg for 5 mins. The class given is functional, organism-based. The arrangement: dose 0.85 mg/kg. In short, it runs like this:
as §2

Experiment [14] relates to Mus musculus. Briefly: Anxiolytic activity against CF1 mouse assessed as increase in latency to enter in the dark compartment 0.85 mg/kg in presence of picrotoxin for 5 mins. On the set-up: dose 0.85 mg/kg. The class given is functional, organism-based. In short, it runs like this:
as §2

Experiment [15] has as its system Mus musculus. Kind of experiment: Anxiolytic activity against CF1 mouse assessed as increase in number of head dips at 0.75 mg/kg after 30 mins by hole-board assay. The class given is functional, organism-based. The arrangement: dose 0.75 mg/kg. The essentials: as §1
Experiment [16] relates to Mus musculus. Briefly: Antidepressant activity in CF1 mouse assessed as decrease in duration of immobility at 0.15 mg/kg during final 4 mins of the 6 mins session by forced swimming test. The class given is functional. In short, it runs like this: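 Male adult CF1 mice, dosed i.p. Each mouse made to swim for 6 min in a 30 cm diameter cylinder holding 20 cm of water at 25 ± 1 °C. Immobility time was scored over the last 4 min. N = 10 per group, mean ± SEM, ANOVA against saline.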

Experiment [17] has as its system Mus musculus. Briefly: Effect on long term memory of CF1 mouse assessed as reduction in step down latency at 0.15 mg/kg by passive avoidance test. In kind it is functional. In short, it runs like this: (§5)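 Step-down inhibitory avoidance in male CF1 mice. Training used a 0.3 mA scrambled footshock for 15 s on stepping down. The test session was 24 h later without shock, with a 300 s cutoff. For acquisition effects, drug (MK-801 or diazepam in 10% propylene glycol, i.p.) was given 30 min before training; the post-training group was dosed immediately after training. N = 20, medians (IQR).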

For experiment [18], the system named is Mus musculus. Briefly: Effect on short term memory of CF1 mouse assessed as reduction in step down latency at 0.15 mg/kg by passive avoidance test. In kind it is functional.
Experiment [19] has as its system Mus musculus. Kind of experiment: Effect on short term memory of CF1 mouse assessed as reduction in latency during aquisition at 0.15 mg/kg by passive avoidance test. The class given is functional.
Experiment [20] deals with Mus musculus. Briefly: Effect on long term memory of CF1 mouse assessed as reduction in latency during aquisition at 0.15 mg/kg by passive avoidance test. In kind it is functional. In short, it runs like this:
as §5

Experiment [21] relates to Mus musculus. Briefly: Antidepressant activity in CF1 mouse assessed as decrease in duration of immobility at 15 mg/kg during final 4 mins of the 6 mins session by forced swimming test. The class given is functional.

Activity calls are given as the source filed them.

On to `CN1[C@@H]2C[C@@H](OC(=O)[C@H](CO)c3ccccc3)C[C@H]1[C@@H]1O[C@@H]12`, for which the result with Mus musculus [1] was Active.
For `CN1C(=O)CN=C(c2ccccc2)c2cc(Cl)ccc21` [DIAZEPAM], the outcome in the experiment on Mus musculus [2], in the experiment with Mus musculus [6], in the experiment with Mus musculus [10], in the experiment on Mus musculus [13] and in the experiment with Mus musculus [15] was Active. For the same compound, the outcome in the experiment with Mus musculus [3], in the experiment on Mus musculus [4], in the experiment with Mus musculus [5], in the experiment on Mus musculus [7], with Mus musculus [8] and in the experiment with Mus musculus [9] was inactive. Also, the outcome in the experiment on Mus musculus [14] was inactive. For the same compound, the values for the Activity in the experiment on Mus musculus [11] and in the experiment with Mus musculus [12] were 0% and 10%, respectively.
On to `C[C@]12N[C@H](Cc3ccccc31)c1ccccc12` [DIZOCILPINE], for which the Activity is reported as 33.36 s with Mus musculus [16]; 6.2 s in the experiment with Mus musculus [17]; 16.5 s in the experiment on Mus musculus [18]; 8.4 s in the experiment on Mus musculus [19]; 6 s in the experiment with Mus musculus [20].
With `CN(C)CCCN1c2ccccc2CCc2ccccc21` [IMIPRAMINE], in the experiment with Mus musculus [21], the Activity is 46.05 s.
Regarding `CCC1(c2ccccc2)C(=O)NC(=O)NC1=O` [PHENOBARBITAL], the Activity is listed as 0% with Mus musculus [11] and 10% in the experiment on Mus musculus [12].
